These results are taken from article PMC5028085 (Drug Design, Development and Therapy, 2016).

Counter-ions that a name gives are not always drawn. Like-named read-outs stand apart in the source and are kept apart here. Marks after values point to notes of the source that are not given here. Bounds are passed on as bounds.

The test system of series [1] is UGT1A4. The conditions noted are these: M-1 glucuronidation; cited from earlier work.
The test system of series [2] is MDCK-II-P-gp cells. Description: MTT cytotoxicity assay in MDCK-II-P-gp cells. The series is classed as cell-based, canine. To be noted: 1 hour incubation, highest drug concentration tested (10 μM). Background: Tetrazolium assays rely on reduction of a dye to a coloured formazan, in cell work by metabolically active cells.
The subject of series [3] is UGT1A9. To be noted: M-1 glucuronidation; cited from earlier work.
The test system of series [4] is MDCK-II-BCRP cells. Description: MTT cytotoxicity assay in MDCK-II-BCRP cells. To be noted: 1 hour incubation, highest drug concentration tested (10 μM). The class given is cell-based, canine.
In series [5] the test system is CYP2D6. To be noted: read-out: CYP2D6 Ki; competitive inhibition type, in vitro; cited from earlier work.
Series [6] addresses P-gp (Homo sapiens, UniProt P08183). The series is classed as cell-based. The conditions noted are these: for Permeability Papp,AB of loperamide / Permeability Papp,BA of loperamide / Inhibition (%): MDCK-II-P-gp; for Permeability Papp,AB of loperamide / Permeability Papp,BA of loperamide: loperamide 10 μM, mean ± SD (n=3); for Inhibition (%): loperamide transport.
Series [7] concerns UGT2B7. The conditions noted are these: M-1 glucuronidation; cited from earlier work.
For series [8] the following is noted: cited from earlier work.
The target in series [9] is T1, BCRP (Homo sapiens, UniProt Q9UNQ0).
T1 sequence (Q9UNQ0 1-655): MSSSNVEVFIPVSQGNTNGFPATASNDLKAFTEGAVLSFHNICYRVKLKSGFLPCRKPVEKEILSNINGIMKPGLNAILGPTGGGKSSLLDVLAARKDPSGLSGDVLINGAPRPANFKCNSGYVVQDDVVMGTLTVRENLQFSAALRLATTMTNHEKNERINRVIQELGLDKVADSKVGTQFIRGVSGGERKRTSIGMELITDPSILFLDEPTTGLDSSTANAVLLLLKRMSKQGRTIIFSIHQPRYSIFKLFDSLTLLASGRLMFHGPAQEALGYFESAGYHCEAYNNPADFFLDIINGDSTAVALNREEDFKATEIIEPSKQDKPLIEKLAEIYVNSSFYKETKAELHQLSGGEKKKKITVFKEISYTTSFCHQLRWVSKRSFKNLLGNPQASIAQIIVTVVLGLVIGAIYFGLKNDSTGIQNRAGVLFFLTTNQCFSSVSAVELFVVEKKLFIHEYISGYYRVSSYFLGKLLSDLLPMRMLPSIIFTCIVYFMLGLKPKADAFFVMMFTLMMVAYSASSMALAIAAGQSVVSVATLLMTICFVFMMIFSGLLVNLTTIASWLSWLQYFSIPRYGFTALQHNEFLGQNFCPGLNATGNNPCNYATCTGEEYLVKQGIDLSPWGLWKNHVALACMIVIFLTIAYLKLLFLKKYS
The series is classed as cell-based. The conditions noted are these: for Permeability Papp,AB of prazosin / Permeability Papp,BA of prazosin / Inhibition (%): MDCK-II-BCRP; for Permeability Papp,AB of prazosin / Permeability Papp,BA of prazosin: prazosin 10 μM, mean ± SD (n=3); for Inhibition (%): prazosin transport; for inhibition of BCRP-mediated prazosin transport: all tested concentrations up to 10 μM.

The conditions of series [10]: cited from earlier work. The source holds these as a separate data set.
Series [11] is described as follows: Metabolic stability in pooled human liver microsomes for CLint. To be noted: for microsomal CLint at 400 nM: human, pooled human liver microsomes. The class given is in vitro ADME. In short, it runs like this:
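Preincubated 5 min at 37°C, then incubated with 400 nM substrate up to 60–90 min. Run in duplicate, analysed by LC-MS/MS as % remaining vs time 0. t1/2 from initial log-linear slope; CLint = (0.693/t1/2)×(incubation volume/microsomal protein).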
For orientation: Microsomes from liver hold many membrane-bound enzymes, among them those of drug oxidation.

Series [12] in a line: Observed clinical pharmacokinetics after oral sarpogrelate hydrochloride. The class given is in vivo, human.
Series [13] in a line: MTT cytotoxicity assay in MDCK-II-P-gp cells. The series is classed as cell-based, canine. To be noted: dog.
Series [14] in a line: MTT cytotoxicity assay in MDCK-II-BCRP cells. The series is classed as cell-based, canine. The conditions noted are these: dog.
For series [15] the following is noted: high solubility and permeability profile; cited from earlier work.
Series [16] is described as follows: PBPK input parameters predicted, defaulted, optimized or assumed in Simcyp. To be noted: Assumed from Reference 21. Also noted: species or system human.
The conditions of series [17]: cited from earlier work. The source holds these as a separate data set.
A short description of series [18]: Metabolic stability of sarpogrelate in human intestinal microsomes. To be noted: sarpogrelate 400 nM, 60-minute incubation; data not shown. The class given is in vitro ADME.
Series [19] in a line: Metabolic stability of sarpogrelate in human blood. The class given is in vitro ADME. The conditions noted are these: sarpogrelate 400 nM, 60-minute incubation; data not shown.
Series [20] concerns CYP2D6. The conditions noted are these: cited from earlier work.
Series [21] concerns CYP2D6. To be noted: single coadministration with sarpogrelate hydrochloride 100 mg; cited from earlier work.
Where [22] appears, read: multiple doses 100 mg tid for 1 day.
[23] abbreviates: observed, single oral 100 mg sarpogrelate hydrochloride, median (range), ref 20.
Where [24] appears, read: human, MDCK-II-P-gp cell monolayer, probe loperamide (10 µM).
[25] abbreviates: single oral 100 mg sarpogrelate hydrochloride.
[26] abbreviates: human, MDCK-II-BCRP cell monolayer, probe prazosin (10 µM).

Sequence of P-gp (P08183 whole entry): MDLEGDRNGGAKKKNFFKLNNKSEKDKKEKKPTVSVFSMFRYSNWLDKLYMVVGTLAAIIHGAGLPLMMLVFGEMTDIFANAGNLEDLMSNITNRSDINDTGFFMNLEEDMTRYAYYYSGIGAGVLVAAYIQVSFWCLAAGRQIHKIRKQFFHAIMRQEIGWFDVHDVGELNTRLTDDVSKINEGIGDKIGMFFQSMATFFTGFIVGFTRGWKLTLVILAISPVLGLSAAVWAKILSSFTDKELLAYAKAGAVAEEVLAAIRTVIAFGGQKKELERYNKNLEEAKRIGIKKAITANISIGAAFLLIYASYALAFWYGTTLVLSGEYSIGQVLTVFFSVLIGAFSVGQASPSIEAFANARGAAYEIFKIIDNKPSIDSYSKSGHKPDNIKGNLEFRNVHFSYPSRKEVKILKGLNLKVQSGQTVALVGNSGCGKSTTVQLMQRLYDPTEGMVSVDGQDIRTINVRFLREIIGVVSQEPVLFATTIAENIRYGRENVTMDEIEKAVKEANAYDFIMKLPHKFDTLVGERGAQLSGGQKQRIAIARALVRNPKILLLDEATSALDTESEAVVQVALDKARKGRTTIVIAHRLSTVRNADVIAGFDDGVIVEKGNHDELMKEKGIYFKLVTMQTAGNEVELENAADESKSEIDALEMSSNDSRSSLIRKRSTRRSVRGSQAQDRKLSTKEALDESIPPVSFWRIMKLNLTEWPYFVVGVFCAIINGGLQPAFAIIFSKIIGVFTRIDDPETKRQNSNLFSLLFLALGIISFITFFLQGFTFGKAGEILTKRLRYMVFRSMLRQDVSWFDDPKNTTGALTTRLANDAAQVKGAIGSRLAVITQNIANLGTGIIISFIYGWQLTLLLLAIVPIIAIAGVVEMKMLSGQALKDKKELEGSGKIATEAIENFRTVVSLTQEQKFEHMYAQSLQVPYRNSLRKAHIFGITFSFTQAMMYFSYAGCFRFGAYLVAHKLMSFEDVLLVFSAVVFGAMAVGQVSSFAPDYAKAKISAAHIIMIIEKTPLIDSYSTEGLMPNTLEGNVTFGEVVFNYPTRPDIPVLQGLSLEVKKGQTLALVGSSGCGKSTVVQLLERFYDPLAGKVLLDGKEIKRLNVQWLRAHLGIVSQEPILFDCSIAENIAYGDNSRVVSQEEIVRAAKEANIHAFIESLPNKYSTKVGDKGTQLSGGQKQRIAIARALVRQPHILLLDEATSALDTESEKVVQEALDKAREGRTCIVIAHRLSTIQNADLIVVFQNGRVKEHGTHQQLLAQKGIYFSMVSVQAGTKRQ

Consider `COc1cccc(CCc2ccccc2OC[C@H](O)CN(C)C)c1` (racemic) [M-1, (R,S)-1-{2-[2-(3-methoxyphenyl)ethyl]-phenoxy}-3-(dimethylamino)-2-propanol], for which the “CLint by rUGT1A4” value in [1] is reported as 0.63 μL/min/mg protein. Also, the “cell viability (MTT assay)” value in series [2] and in [4] was over 97% throughout. Further, in [3], the “CLint by rUGT1A9” value is given as 1.30 μL/min/mg protein. Further, the inhibition constant (Ki) – broadly, the dissociation constant of the complex between target and ligand, obtained from inhibition or displacement – in [5] is 120 nM. Further, the “Permeability Papp,AB of loperamide” value is 0.0894±0.0188 ×10^−6 cm/s in series [6] (inhibitor 0.2 µM), 0.0822±0.0192 ×10^−6 cm/s in series [6] (inhibitor 2 µM) and 0.104±0.0243 ×10^−6 cm/s in [6] (inhibitor 10 µM). Further, the “Permeability Papp,BA of loperamide” value in series [6] (inhibitor 0.2 µM) is on record as 1.95±0.0443 ×10^−6 cm/s; in series [6] (inhibitor 2 µM), 1.84±0.0249 ×10^−6 cm/s; in [6] (inhibitor 10 µM), 1.95±0.0403 ×10^−6 cm/s. In addition, the “Inhibition (%)” value is listed as 2.00% in series [6] (inhibitor 0.2 µM); 7.82% in series [6] (inhibitor 2 µM); 2.91% in series [6] (inhibitor 10 µM); 0.380% in series [9] (inhibitor 0.2 µM); 0.771% in series [9] (inhibitor 2 µM); 0.381% in [9] (inhibitor 10 µM). Also, the “inhibition of P-gp-mediated loperamide transport” value in series [6] (all tested concentrations up to 10 μM) is reported as under 10%. In addition, the “CLint by rUGT2B7” value in [7] was 0.32 μL/min/mg protein. For the same compound, the “observed values of AUC0–24 h (range across studies)” value in series [8] (setting [22]) was 246.2 to 267.2 ng·h/mL. Moreover, the Tmax in series [8] (setting [23]) is on record as 1.0 (0.33–1.5) ^a hours. In addition, the “Permeability Papp,AB of prazosin” value is 0.891±0.0355 ×10^−6 cm/s in series [9] (inhibitor 0.2 µM), 0.813±0.0547 ×10^−6 cm/s in [9] (inhibitor 2 µM) and 0.811±0.0111 ×10^−6 cm/s in series [9] (inhibitor 10 µM). Moreover, the results for the “Permeability Papp,BA of prazosin” value in series [9] (inhibitor 0.2 µM), in [9] (inhibitor 2 µM) and in series [9] (inhibitor 10 µM) were 3.42±0.0237 ×10^−6 cm/s, 3.31±0.0467 ×10^−6 cm/s and 3.32±0.0139 ×10^−6 cm/s, respectively. In addition, in [9], the “inhibition of BCRP-mediated prazosin transport” value is on record as “did not inhibit”. For the same compound, in series [10], the “fup (fraction unbound in plasma)” value is on record as 0.03. Also, in [11] (400 nM M-1 in HLM with NADPH generating system), the “Additional CLint in HLM (NADPH generating system)” value turned out to be 150 μL/min/mg protein. The “observed ratio of AUC of M-1 to sarpogrelate” value in [12] (single oral 100 mg sarpogrelate hydrochloride, observed clinical data) worked out at 0.139.

Take `COc1cccc(CCc2ccccc2OCC(CN(C)C)OC(=O)CCC(=O)O)c1` (racemic) [Sarpogrelate, (R,S)-1-{2-[2-(3-methoxyphenyl)ethyl]-phenoxy}-3-(dimethylamino)-2-propyl hydrogen succinate hydrochloride]: the viability (commonly the share of living cells, or the viability signal relative to a control) at 1 h, 10 µM in series [13] was over 97%. Also, the viability at 1 h, 10 µM in [14] was over 97%. The “biopharmaceutics classification system (BCS) class” value in series [15] is recorded as “Class I”. Also, the Ki in series [5] is 1240 nM. Also, in series [16], the Lag time is 0 h and the “fa (fraction absorbed in the gastrointestinal tract)” value is given as 1.0. Besides, the Log P (usually the decadic logarithm of the partition coefficient of the neutral form, usually between octanol and water) in [17] (PBPK input, reference cell empty, apparently ref www.Chembase.cn) is 1.12. Besides, the PSA in series [17] (ref www.Chembase.cn) is reported as 85.3. Besides, in [6] (setting [24]), the inhibition (in general, the drop in the measured response relative to a control, in per cent) at 1 h was under 10%; the inhibition at 1 h, 0.2 µM stood at 9.18%; the inhibition at 1 h, 2 µM was determined as 9.72%; the inhibition at 1 h, 10 µM was found to be 9.95%. Besides, the Tmax in series [8] (humans, 100 mg oral dose) was 0.889 ± 0.651 h. In addition, in series [8] (setting [22]), the “observed values of AUC0–24 h (range across studies)” value is on record as 1,291–1,773 ng h/mL and the “observed values of Cmax (range across studies)” value was 466.0 to 781.6 ng/mL. Moreover, the Tmax in series [8] (setting [23]) is 0.67 (0.3–1.5) ^a hours. For the same compound, in [8] (observed, single oral 100 mg sarpogrelate hydrochloride, median (range), ref 22), the Tmax is 1.00 (1.0–4.0) ^a hours. Also, in [8] (setting [25]), the “observed values of AUC (range across studies)” value is 348.3 to 621.5 ng·h/mL and the “observed values of Cmax (range across studies)” value is 343.0 to 635.1 ng/mL. For the same compound, the “unchanged sarpogrelate in urine or feces” value in series [8] (up to 24 hours after a 100 mg oral dose, humans) is “no unchanged sarpogrelate was detected”. Besides, the “inhibition of BCRP-mediated prazosin transport” value in series [9] is on record as “did not inhibit”. In addition, in [9] (setting [26]), the inhibition at 1 h, 0.2 µM worked out at 2.69%; the inhibition at 1 h, 2 µM came to 9.62%; the inhibition at 1 h, 10 µM worked out at 0.38%. For the same compound, the “formation of M-1 in human intestinal microsomes” value in series [18] is on record as “not observed”. For the same compound, the “formation of M-1 in human blood” value in [19] is listed as “not observed”. In addition, the plasma protein binding entry in [10] was “approximately 95%”. Moreover, the microsomal CLint at 400 nM in series [11] (pH 7.4, CLint for M-1 formation (carboxylesterase-mediated CLint), 400 nM sarpogrelate, HLM 0.1 mg/mL, no cofactor) amounted to 32.6 µL/min/mg. In series [11] (pH 7.5, carboxylesterase and UDPGA-dependent CLint, 400 nM sarpogrelate in HLM with UDPGA), this compound showed a microsomal CLint at 400 nM of 50 ± 7.89 µL/min/mg. The “CLpo (oral systemic clearance)” value in series [12] (Calculated from clinical data) is 140 L/h.

For the compound `CNCCCN1c2ccccc2CCc2ccccc21` [Desipramine, desipramine], the “metabolized fraction by CYP2D6” value in series [20] was 0.88.

Take `COc1ccc2c(c1)[C@]13CCCC[C@@H]1[C@H](C2)N(C)CC3` [Dextromethorphan, dextromethorphan]: the “metabolized fraction by CYP2D6” value in [20] is listed as 0.96.

For `COCCc1ccc(OCC(O)CNC(C)C)cc1` (stereo not drawn) [Metoprolol, metoprolol], the “metabolized fraction by CYP2D6” value in series [20] is reported as 0.83. Moreover, in series [21], the “fold increase of AUCt of metoprolol (observed)” value is 1.53 fold and the “fold increase of Cmax of metoprolol (observed)” value is listed as 1.62 fold.
